Where a SMILES comes first, the peptide text is derived from it. Bridges are numbered along the chain shown (N, C = ends). [ ]: non-standard residue; d: D form. S5 = C=CCCC[C@](C)(N)C(=O)O
Legend:
[1] = format: physicochemical; conditions: fit of NMR chemical shift changes with concentration, D2O, 298 K, pH 7.0
[2] = Dynamic light scattering of free peptides; format: physicochemical; conditions: DLS, lower peptide concentration (100 µM)
Procedure, shortened: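 Free stapled peptide stocks, quantified by absorbance at 280 nm, were diluted into D₂O or H₂O to 100 µM or 1 mM and centrifuged at 6,000–8,000 g before loading. Light scattering was recorded as one hundred 5-s scans per sample at ambient temperature and corrected for solvent signal. Normalized intensity was plotted against radius, and the hydrodynamic radius and polydispersity index of major peaks were reported.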

[3] = biological target: CA-CTD dimerization helix peptide CTD dimerization helix (Human immunodeficiency virus 1) (UniProt O93182); conditions: cited from earlier work

Kd of self-association, isodesmic model of indefinite association [1] [µM] | effective radius of gyration of monomer [2] [nm] | Compound | Kd [3] [µM]
2500 ± 1400 | 1 | CC[C@H](C)[C@H](N)C(=O)N[C@H](C(=O)N[C@@H](Cc1ccccc1)C(=O)N[C@@]1(C)CCC/C=C\CCC[C@@](C)(C(=O)N[C@@H](Cc2ccc(O)cc2)C(=O)N[C@@H](Cc2ccc(O)cc2)C(=O)NCC(=O)N[C@@H](CCCCN)C(=O)N[C@@H](CCCCN)C(=O)N[C@@H](CCCCN)C(N)=O)NC(=O)[C@H](CC(C)C)NC(=O)[C@H](CC(C)C)NC(=O)[C@H](CC(=O)O)NC1=O)[C@@H](C)O [NYAD-13] (H-ITF[S5]DLL[S5]YYGKKK-NH2; staple (Z) 4-8; N-terminus and C-terminus assumed) | –
– | – | CA-CTD dimerization helix peptide CTD dimerization helix (from UniProt O93182) | 17

Reference: PMC3306222 (Biopolymers, 2011)
